Assay results from different studies.
Lines come from different studies, so protocols differ.
Target: Serine/threonine-protein kinase TBK1 (TBK1, Homo sapiens, UniProt Q9UHD2)

| Structure (SMILES) | assay | test system | conditions | measurement | value |
| --- | --- | --- | --- | --- | --- |
| CO[C@@H](C)c1c(Nc2ccc([C@@H](N(C)C(=O)C3CCS(=O)(=O)CC3)C(F)(F)F)cc2)cnc2cc(Cl)nn12 | cell-free assay, competition with immobilised ligand |  | 1 µM | remaining binding | 77% |
| CCN(CC)CCNC(=O)c1c(C)[nH]c(/C=C2\C(=O)Nc3ccc(F)cc32)c1C | enzyme activity, inhibitor |  | 0.3 µM | inhibition | 42% |
| O=C(NS(=O)(=O)c1ccc(NCC2CCOCC2)c([N+](=O)[O-])c1)c1ccc(N2CCN(Cc3ccc(C(F)(F)F)cc3-c3ccc(Cl)cc3)CC2)cc1Oc1cnc2[nH]ccc2c1 | cell-free assay, competition with immobilised ligand |  | 1 µM | remaining binding | 74% |
| CN1CC(Oc2cnc(C#N)cc2-c2ccn3nc(NC(=O)C4CC4)cc3c2)C1 | enzyme activity, inhibitor |  | 1 µM | inhibition | 3% |
| COc1cc2ncnc(Nc3ccc(Oc4ccccc4)c(C)c3C)c2cc1OC | enzyme activity, inhibitor |  | 1 µM | inhibition | 0% |
| Cc1ccc(Nc2nccc(N(C)c3ccc4c(C)n(C)nc4c3)n2)cc1S(N)(=O)=O | enzyme activity, inhibitor |  | 0.3 µM | inhibition | 22% |
| O=C1CCc2cc(Nc3cc(OC4CCOCC4)c([N+](=O)[O-])cc3Cl)ccc2N1 | cell-free assay, competition with immobilised ligand |  | 1 µM | remaining binding | 100% |
| NS(=O)(=O)c1ccc(CNc2ccnc(Nc3cccc(CN4CCOCC4)c3)n2)cc1 | enzyme activity, inhibitor, radiometric |  | 1 µM | remaining activity | 33% |
| CCN1CCN(Cc2ccc(NC(=O)c3ccc(C)c(Oc4ccnc5[nH]ccc45)c3)cc2C(F)(F)F)CC1 | target engagement in cells, inhibitor, chemoproteomics | Huh-7 | 10 µM | inhibition | -24.4% |
| CN(C)C1CCN(CC#Cc2nn(C3CCCC3)c3nc(NCc4ccccc4)ncc23)C1 (centres unmarked) | enzyme activity, inhibitor, FRET |  | 10 µM | inhibition | 10% |
| FC(F)(F)Oc1cccc(-c2cnc3ccc(-c4ccncc4)nn23)c1 | enzyme activity, inhibitor, radiometric |  | 5 µM | activity vs control | 73% |
| COc1cc(Nc2c(C#N)cnc3cc(OCCCN4CCN(C)CC4)c(OC)cc23)c(Cl)cc1Cl | cell-free assay |  | 0.5 µM | remaining signal | 65.7% |
| NS(=O)(=O)c1ccc(CNc2nc(Nc3cccc(NC(=O)N4CCCC4)c3)ncc2C2CC2)cc1 | enzyme activity, inhibitor, radiometric |  | 1 µM | remaining activity | 6% |
| O=C(O)c1cc(-c2ccc(C3CCNCC3)cc2)c2ccc(-c3ccc(C(F)(F)F)cc3)cc2c1 | cell-free assay, competition with immobilised ligand |  | 1 µM | remaining binding | 80% |
| CCCS(=O)(=O)Nc1ccc(F)c(C(=O)c2c[nH]c3ncc(-c4ccc(Cl)cc4)cc23)c1F | enzyme activity, inhibitor |  | 1 µM | inhibition | < 10% |
| Cc1cc(NC(=O)c2cccc3cc(-c4cccc5[nH]nc(N)c45)ccc23)ccc1F | enzyme activity, inhibitor |  | 0.1 µM | activity vs control | 109% |

| Structure (SMILES) | assay | test system | conditions | measurement | value |
| --- | --- | --- | --- | --- | --- |
| C=CC(=O)Nc1cc(Nc2nccc(Nc3cc(Cl)c(F)cc3C(C)(C)O)n2)c(OC)cc1N1CC[C@@H](N(C)C)C1 | enzyme activity, inhibitor |  | 1 µM | inhibition | 1% |
| Cc1nn(CC(F)(F)F)cc1Nc1nccc(NCCCNC(=O)C2CCC2)n1 | enzyme activity, inhibitor, radiometric |  | 1 µM | remaining activity | 61% |
| O=C1Nc2ccc(Cl)cc2C1=Cc1cc(Cl)c(O)c(Cl)c1 | cell-free assay |  | 0.5 µM | remaining signal | 86.8% |
| O=C(NCCCNc1ccnc(Nc2cccc(NC(=O)N3CCCC3)c2)n1)C1CCC1 | enzyme activity, inhibitor, radiometric |  | 1 µM | remaining activity | 36% |
| Cc1ccc(NC(=O)c2ccc(C)c(C(F)(F)F)c2)cc1C#Cc1nn(C2CCC(O)CC2)c2ncnc(N)c12 (centres unmarked) | cell-free assay |  | 10 µM | remaining signal | 104% |
| Cc1nn(CC(F)(F)F)cc1Nc1ncc(C2CC2)c(NCCCNC(=O)C2CCC2)n1 | enzyme activity, inhibitor, radiometric |  | 1 µM | remaining activity | 4% |
| CN([C@@H]1CCc2c(CC(=O)O)c3cc(S(C)(=O)=O)ccc3n2C1)S(=O)(=O)c1ccc(F)cc1 | cell-free assay, competition with immobilised ligand |  | 1 µM | remaining binding | 97% |
| NS(=O)(=O)c1ccc(CNc2nc(Nc3cccc(NC(=O)N4CCCC4)c3)ncc2Br)cc1 | enzyme activity, inhibitor, radiometric |  | 1 µM | remaining activity | 1% |
| C[C@@H](c1cccc(C#N)c1)n1cc(Cl)cc(C(N)=O)c1=N | cell-free assay, competition with immobilised ligand |  | 1 µM | remaining binding | 89% |
| O=C1NC(=O)c2cc(Nc3ccc(F)cc3)c(Nc3ccc(F)cc3)cc21 | cell-free assay |  | 0.5 µM | remaining signal | 101% |
| c1ccc(CNc2nc(N3CCOc4ccccc43)nc3c2CCCC3)cc1 | target engagement in cells, inhibitor, chemoproteomics |  | 20 mM | inhibition | 3.3% |
| Cc1nn(CC(F)(F)F)cc1Nc1ncc(C2CC2)c(NCc2ccc(S(N)(=O)=O)cc2)n1 | enzyme activity, inhibitor, radiometric |  | 1 µM | remaining activity | 10% |
| CN1CCN(c2cnc3c(C4CCN(C(=O)c5ccc(OC(F)(F)F)cc5N)CC4)ncnc3c2)CC1 | cell-free assay, competition with immobilised ligand |  | 1 µM | remaining binding | 61% |
| CNC(=O)c1cc(Oc2ccc(NC(=O)Nc3ccc(Cl)c(C(F)(F)F)c3)cc2)ccn1 | enzyme activity, inhibitor |  | 10 µM | inhibition | 10% |
| O=C(NCCCC1CCCCC1)c1ccc(CNC(=O)c2cnn(-c3ccccc3)c2C(F)(F)F)cc1 | cell-free assay, competition with immobilised ligand |  | 0.1 µM | remaining binding | 100% |
| c1cc(CN2CCOCC2)cc(Nc2nccc(NCCc3cnc[nH]3)n2)c1 | enzyme activity, inhibitor, radiometric |  | 1 µM | remaining activity | 50% |
